# Published values of several laboratories.
# EPHA5: Ephrin type-A receptor 5 (EPHA5, Homo sapiens, UniProt P54756)
# AMY2: Pancreatic alpha-amylase (AMY2, Sus scrofa, UniProt P00690)
# RORC: Nuclear receptor ROR-gamma (RORC, Homo sapiens, UniProt P51449)
# polA: DNA polymerase I, thermostable (polA, Thermus aquaticus, UniProt P19821)
# SIRT2: NAD-dependent protein deacetylase sirtuin-2 (SIRT2, Homo sapiens, UniProt Q8IXJ6)
# Maoa: Amine oxidase [flavin-containing] A (Maoa, Rattus norvegicus, UniProt P21396)
# SLC22A8: Organic anion transporter 3 (SLC22A8, Homo sapiens, UniProt Q8TCC7)
# FES: Tyrosine-protein kinase Fes/Fps (FES, Homo sapiens, UniProt P07332)
# CDC7: Cell division cycle 7-related protein kinase (CDC7, Homo sapiens, UniProt O00311)
Compound,target,test,conditions,IC50
CNC(=O)c1cc2c(Oc3ccc(NC(=O)C4(C(=O)Nc5ccc(F)cc5)CC4)cc3)ccnc2cc1OC,EPHA5,"enzyme activity, inhibitor, radiometric",,29 nM
COc1ccc(S(=O)(=O)N/N=C2\C(=O)Nc3ccc(Cl)cc32)cc1,AMY2,"enzyme activity, inhibitor",,13100 nM
COc1ccccc1COc1ccc2c(c1)N(S(=O)(=O)c1cccc(C(F)(F)F)c1)CC2,RORC,"ligand displacement, radioligand",,200 nM
COc1cc(N2CCN(C)CC2)ccc1Nc1ncc2c(n1)N(C)c1ccccc1C(=O)N2C,"Serine/threonine-protein kinase DCLK1 (DCLK1, Homo sapiens, UniProt O15075)","enzyme activity, inhibitor, mobility shift",,16 nM
CCCCCCCCCCCCCC(=O)Oc1ccc2ccc(=O)oc2c1,polA,"enzyme activity, inhibitor",,113000 nM
OC[C@@H]1[C@@H](O)[C@H](O)[C@@H](O)[C@@H]2O[C@H]12,"Beta-glucosidase (GBA2, Homo sapiens, UniProt Q9HCG7)","enzyme activity, inhibitor","pH 5, lysate",26700 nM
COc1cc2nccc(Oc3ccc(NC(=O)c4cc5c(n(-c6ccccc6)c4=O)CCCC5=O)nc3)c2cc1OC,"Tyrosine-protein kinase FRK (FRK, Homo sapiens, UniProt P42685)","enzyme activity in cells, inhibitor, ATP luminescence",,> 100 nM
C=C(NC(=O)[C@H](CCCCNC(=S)CCCCCCCCCCCCC)NS(C)(=O)=O)C(=O)N[C@@H](CCCNC(=N)N)C(N)=O,SIRT2,"enzyme activity, inhibitor",,30 nM
CN1c2ccccc2C(=NN=Cc2cc3ccc(Cl)cc3nc2Cl)CS1(=O)=O,Maoa,"enzyme activity, inhibitor, fluorescence",,2030 nM
O=C(O)CNC(=O)C(=O)O,"Lysine-specific demethylase 4D (KDM4D, Homo sapiens, UniProt Q6B0I6)","enzyme activity, inhibitor, AlphaScreen",,34000 nM
CCCCCCCCCCCCNC(=O)NCCCC[C@H](NS(C)(=O)=O)C(=O)N[C@H](C)C(=O)N[C@@H](CCCNC(=N)N)C(N)=O,SIRT2,"enzyme activity, inhibitor",,750 nM
O=C(O)c1cc(-c2ccc(F)cc2F)ccc1O,SLC22A8,"transporter uptake, inhibitor",,720 nM
CN1CCN(c2ccc(Nc3ncc4cc(C#N)c(=O)n(C5CCCC5)c4n3)cc2)CC1,EPHA5,"enzyme activity, inhibitor",,408 nM
Cc1ccc2cc(C=NN=C3CS(=O)(=O)N(C)c4ccccc43)c(Cl)nc2c1,Maoa,"enzyme activity, inhibitor, fluorescence",,1820 nM
CCS(=O)(=O)N1CC(CC#N)(n2cc(-c3ncnc4[nH]ccc34)cn2)C1,SLC22A8,"transporter uptake, inhibitor, radiometric",,8400 nM
O=C1Nc2ccc([N+](=O)[O-])cc2/C1=N/NS(=O)(=O)c1cc(Cl)cc(Cl)c1O,AMY2,"enzyme activity, inhibitor",,1300 nM
CCCCCCCCCCCCNC(=S)NCCCC[C@H](NS(C)(=O)=O)C(=O)N[C@H](C)C(=O)N[C@@H](CCCNC(=N)N)C(=O)N1CCOCC1,SIRT2,"enzyme activity, inhibitor",,90 nM
CC/C=C\C/C=C\C/C=C\C/C=C\C/C=C\CCCC(=O)O,polA,"enzyme activity, inhibitor",,> 100000 nM
CCCCCCCCCCCCNC(=S)NCCCC[C@H](NC(=O)C1CCCCC1)C(=O)N[C@H](C)C(=O)N[C@@H](CCCNC(=N)N)C(N)=O,SIRT2,"enzyme activity, inhibitor",,160 nM
O=C(O)C1=CC(=C(c2ccc(O)c(C(=O)O)c2)c2ccc(O)c(C(=O)O)c2)C=CC1=O,"Flap endonuclease 1 (Homo sapiens, UniProt P39748)","enzyme activity, inhibitor",with preincubation,540 nM
Cc1cccc(C)c1COc1ccc2c(c1)N(S(=O)(=O)c1cccc(C(F)(F)F)c1)CC2,RORC,"ligand displacement, radioligand",,230 nM
Cc1cc(Nc2cc(CN3CCOCC3)c3nc(C)c(Cc4ccc(Cl)cc4F)n3n2)n[nH]1,"Fibroblast growth factor receptor 3 (FGFR3, Homo sapiens, UniProt P22607)","enzyme activity, inhibitor, TR-FRET",,106 nM
C=CC(=O)Nc1cc(Nc2nccc(Nc3cc(Cl)c(F)cc3C(C)(C)O)n2)c(OC)cc1N1CC[C@@H](N(C)C)C1,FES,"enzyme activity, inhibitor",with preincubation,1760 nM
COc1cccc(S(=O)(=O)N2CCc3ccc(OCc4c(F)cccc4Cl)cc32)c1,RORC,"ligand displacement, radioligand",,250 nM
O=C1Nc2ccc(Cl)cc2/C1=N/NS(=O)(=O)c1cc(Cl)cc(Cl)c1O,AMY2,"enzyme activity, inhibitor",,1100 nM
O=S(=O)(c1cccc(C(F)(F)F)c1)N1CCc2ccc(OCc3c(Cl)cncc3C(F)(F)F)cc21,RORC,"ligand displacement, radioligand",,190 nM
O=C(Cc1cccs1)N[C@@H]1C(=O)N2C(C(=O)[O-])=C(C[n+]3ccccc3)CS[C@H]12,"Chymotrypsinogen A (Bos taurus, UniProt P00766)","enzyme activity, inhibitor, fluorescence",,6000 nM
O=S(=O)(c1cccc(C(F)(F)F)c1)N1CCc2ccc(OCc3c(Cl)ccnc3Cl)cc21,RORC,"ligand displacement, radioligand",,78 nM
CC(C)[C@H](N)c1nc2cc(-c3ccnc(F)c3)sc2c(=O)[nH]1,CDC7,"enzyme activity, inhibitor",,71.7 nM
Cc1cccc(S(=O)(=O)N2CCc3ccc(OCc4c(F)cccc4Cl)cc32)c1,RORC,"ligand displacement, radioligand",,230 nM
Cc1cnc(-c2ccc(-c3ccc(NC(=O)Nc4c(F)cc(F)cc4F)cc3F)c3c2C(=O)NC3)[nH]1,"Tyrosine-protein kinase Fer (FER, Homo sapiens, UniProt P16591)","enzyme activity, inhibitor",,14.8 nM
CCn1ncc2c1-c1cnc(N)c(c1)O[C@H](C)c1cc(F)ccc1-c1nn(C)nc1C2,FES,"enzyme activity, inhibitor, radiometric",,258 nM
O=S(=O)(c1cccc(C(F)(F)F)n1)N1CCc2ccc(OCc3c(F)cccc3Cl)cc21,RORC,"ligand displacement, radioligand",,250 nM
CC(C)[C@H](N)c1nc2cc(-c3ccncc3F)sc2c(=O)[nH]1,CDC7,"enzyme activity, inhibitor",,1.84 nM
O=S(=O)(c1cccc(C(F)(F)F)c1)N1CCc2ccc(OCc3c(F)cncc3Cl)cc21,RORC,"ligand displacement, radioligand",,230 nM
CC(C)[C@H]1CC[C@H](C(=O)N[C@H](Cc2ccccc2)C(=O)O)CC1,SLC22A8,"transporter uptake, inhibitor",,860 nM
